For assay [1], the target named is T1, 5-hydroxytryptamine receptor 1A (Homo sapiens) (UniProt P08908).
T1 sequence (whole entry): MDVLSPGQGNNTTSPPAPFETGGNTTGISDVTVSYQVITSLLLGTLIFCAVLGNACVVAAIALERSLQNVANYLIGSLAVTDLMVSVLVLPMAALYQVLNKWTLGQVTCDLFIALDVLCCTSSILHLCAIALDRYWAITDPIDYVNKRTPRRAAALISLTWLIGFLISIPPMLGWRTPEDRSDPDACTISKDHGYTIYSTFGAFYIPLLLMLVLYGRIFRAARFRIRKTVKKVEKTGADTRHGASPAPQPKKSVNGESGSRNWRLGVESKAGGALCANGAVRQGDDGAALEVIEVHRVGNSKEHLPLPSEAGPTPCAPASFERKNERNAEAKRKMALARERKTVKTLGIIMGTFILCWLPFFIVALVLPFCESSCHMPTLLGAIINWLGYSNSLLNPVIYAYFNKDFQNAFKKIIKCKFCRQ
Description: Inhibition of 5-HT1A receptor (unknown origin) at 10 uM relative to control.

The target of assay [2] is T2, 5-hydroxytryptamine receptor 2C (Homo sapiens) (UniProt P28335).
T2 sequence (whole entry): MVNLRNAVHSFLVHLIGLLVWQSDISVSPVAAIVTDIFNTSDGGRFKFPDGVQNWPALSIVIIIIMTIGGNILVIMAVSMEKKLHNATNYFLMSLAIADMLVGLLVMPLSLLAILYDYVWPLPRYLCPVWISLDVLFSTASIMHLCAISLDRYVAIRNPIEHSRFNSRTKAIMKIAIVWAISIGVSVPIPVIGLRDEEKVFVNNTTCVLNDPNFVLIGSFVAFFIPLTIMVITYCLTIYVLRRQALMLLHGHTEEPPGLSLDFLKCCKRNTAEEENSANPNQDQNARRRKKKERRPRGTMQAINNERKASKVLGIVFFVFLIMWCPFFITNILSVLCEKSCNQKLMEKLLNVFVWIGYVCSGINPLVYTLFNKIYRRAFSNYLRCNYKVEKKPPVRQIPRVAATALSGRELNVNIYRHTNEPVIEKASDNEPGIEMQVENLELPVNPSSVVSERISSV
Description: Inhibition of 5-HT2C receptor (unknown origin) at 10 uM relative to control.

For assay [3], the target named is 5-hydroxytryptamine receptor 6 (Homo sapiens) (UniProt P50406). The experiment in a line: Inhibition of 5-HT6 receptor (unknown origin) at 10 uM relative to control.
Assay [4] addresses T3, D(4) dopamine receptor (Homo sapiens) (UniProt P21917).
T3 sequence (whole entry): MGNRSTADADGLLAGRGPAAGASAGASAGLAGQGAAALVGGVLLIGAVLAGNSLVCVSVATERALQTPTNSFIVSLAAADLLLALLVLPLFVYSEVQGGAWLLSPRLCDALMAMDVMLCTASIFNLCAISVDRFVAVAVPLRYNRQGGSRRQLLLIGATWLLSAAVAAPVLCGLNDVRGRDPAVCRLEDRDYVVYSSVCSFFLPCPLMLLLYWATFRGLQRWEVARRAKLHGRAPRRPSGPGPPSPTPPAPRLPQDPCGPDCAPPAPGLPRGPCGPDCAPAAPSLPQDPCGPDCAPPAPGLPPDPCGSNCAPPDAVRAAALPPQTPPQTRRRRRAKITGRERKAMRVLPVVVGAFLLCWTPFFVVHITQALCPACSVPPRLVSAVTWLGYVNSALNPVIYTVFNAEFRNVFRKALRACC
Description: Inhibition of dopaminergic D4 receptor (unknown origin) at 10 uM relative to control.

The target in assay [5] is Mu-type opioid receptor (Homo sapiens) (UniProt P35372). Description: Inhibition of mu opioid receptor (unknown origin) at 10 uM relative to control.
The target in assay [6] is Sodium-dependent dopamine transporter (Homo sapiens) (UniProt Q01959). The experiment in a line: Inhibition of DAT (unknown origin) at 10 uM relative to control.
Assay [7] concerns the target Delta-type opioid receptor (Homo sapiens) (UniProt P41143). The experiment in a line: Inhibition of delta opioid receptor (unknown origin) at 10 uM relative to control.
The target of assay [8] is Histamine H3 receptor (Homo sapiens) (UniProt Q9Y5N1). Description: Inhibition of histamine H3 receptor (unknown origin) at 10 uM relative to control.
Assay [9] deals with 5-hydroxytryptamine receptor 2A (Homo sapiens) (UniProt P28223). Description: Inhibition of 5-HT2A receptor (unknown origin) at 10 uM relative to control.
Assay [10] concerns the target Translocator protein (Homo sapiens) (UniProt P30536). The experiment in a line: Inhibition of PBR (unknown origin) at 10 uM relative to control.
The subject of assay [11] is Mus musculus. The experiment in a line: Anticonvulsant activity in ip dosed albino CF-1 mouse assessed as protection against 6 Hz psychomotor seizure measured at 2 hrs. The class given is functional. Particulars: albino CF-1, ip. An outline of the steps: (§1)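 Screened under the NINDS ASP in male albino Carworth Farms No. 1 mice (ip) or male albino Sprague-Dawley rats (ip or po), using MES, 6 Hz (32 mA) and subcutaneous pentylenetetrazol seizure tests. Initial qualitative tests used preset doses (e.g., 30, 50, 100 mg/kg). ED50 values with 95% confidence intervals came from dose–response data collected at the time of peak effect.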

Assay [12] has as its target T4, 5-hydroxytryptamine receptor 3A (Homo sapiens) (UniProt P46098).
T4 sequence (whole entry): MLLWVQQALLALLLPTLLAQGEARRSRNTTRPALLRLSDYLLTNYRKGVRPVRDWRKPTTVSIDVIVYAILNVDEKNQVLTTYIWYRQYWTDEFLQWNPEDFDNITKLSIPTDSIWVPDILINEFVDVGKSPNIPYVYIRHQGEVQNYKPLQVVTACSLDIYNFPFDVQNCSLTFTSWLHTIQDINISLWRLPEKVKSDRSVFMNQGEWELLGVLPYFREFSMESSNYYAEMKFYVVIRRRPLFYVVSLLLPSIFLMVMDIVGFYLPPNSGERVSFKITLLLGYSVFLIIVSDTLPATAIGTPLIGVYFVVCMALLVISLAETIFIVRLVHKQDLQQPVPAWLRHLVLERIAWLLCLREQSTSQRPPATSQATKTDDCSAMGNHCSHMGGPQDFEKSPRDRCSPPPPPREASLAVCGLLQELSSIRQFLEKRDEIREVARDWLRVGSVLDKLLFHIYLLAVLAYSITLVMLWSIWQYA
The experiment in a line: Inhibition of 5-HT3 receptor (unknown origin) at 10 uM relative to control.

Assay [13] has as its system Mus musculus. Description: Anticonvulsant activity in ip dosed albino CF-1 mouse assessed as protection against 6 Hz psychomotor seizure measured at 0.25 to 4 hrs. Format: functional. Particulars: albino CF-1, ip. An outline of the steps: as §1
Assay [14] addresses 5-hydroxytryptamine receptor 1E (Homo sapiens) (UniProt P28566). The experiment in a line: Inhibition of 5-HT1E receptor (unknown origin) at 10 uM relative to control.

A word on the inhibition: it is the relative decrease from the control value, in per cent. What is called ED50 is the dose that gives a 50% effect, or the effect in half of the subjects.

Bounds are passed on as bounds.

Translocator protein (Homo sapiens), sequence (P30536 whole entry): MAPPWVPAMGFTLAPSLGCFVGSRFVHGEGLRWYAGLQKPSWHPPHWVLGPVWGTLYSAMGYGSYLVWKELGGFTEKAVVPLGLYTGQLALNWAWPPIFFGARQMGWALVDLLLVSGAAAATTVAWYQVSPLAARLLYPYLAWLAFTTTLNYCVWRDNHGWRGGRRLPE
Sodium-dependent dopamine transporter (Homo sapiens), sequence (Q01959 whole entry): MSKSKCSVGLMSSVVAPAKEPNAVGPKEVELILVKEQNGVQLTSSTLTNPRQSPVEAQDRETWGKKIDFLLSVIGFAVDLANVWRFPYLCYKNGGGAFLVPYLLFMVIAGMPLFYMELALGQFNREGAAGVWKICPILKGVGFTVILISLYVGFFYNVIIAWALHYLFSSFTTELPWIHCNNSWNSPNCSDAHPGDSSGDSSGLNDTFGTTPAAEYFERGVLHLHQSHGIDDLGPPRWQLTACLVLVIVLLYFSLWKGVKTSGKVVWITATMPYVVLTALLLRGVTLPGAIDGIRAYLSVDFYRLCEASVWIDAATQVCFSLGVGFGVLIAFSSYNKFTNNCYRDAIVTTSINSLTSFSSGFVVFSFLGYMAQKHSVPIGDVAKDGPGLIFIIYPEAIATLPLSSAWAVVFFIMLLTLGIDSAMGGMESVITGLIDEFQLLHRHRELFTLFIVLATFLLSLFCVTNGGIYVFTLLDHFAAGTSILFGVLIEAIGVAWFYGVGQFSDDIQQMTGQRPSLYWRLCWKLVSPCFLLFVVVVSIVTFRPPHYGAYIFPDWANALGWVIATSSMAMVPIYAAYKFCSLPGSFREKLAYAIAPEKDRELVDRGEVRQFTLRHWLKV
5-hydroxytryptamine receptor 2A (Homo sapiens), sequence (P28223 whole entry): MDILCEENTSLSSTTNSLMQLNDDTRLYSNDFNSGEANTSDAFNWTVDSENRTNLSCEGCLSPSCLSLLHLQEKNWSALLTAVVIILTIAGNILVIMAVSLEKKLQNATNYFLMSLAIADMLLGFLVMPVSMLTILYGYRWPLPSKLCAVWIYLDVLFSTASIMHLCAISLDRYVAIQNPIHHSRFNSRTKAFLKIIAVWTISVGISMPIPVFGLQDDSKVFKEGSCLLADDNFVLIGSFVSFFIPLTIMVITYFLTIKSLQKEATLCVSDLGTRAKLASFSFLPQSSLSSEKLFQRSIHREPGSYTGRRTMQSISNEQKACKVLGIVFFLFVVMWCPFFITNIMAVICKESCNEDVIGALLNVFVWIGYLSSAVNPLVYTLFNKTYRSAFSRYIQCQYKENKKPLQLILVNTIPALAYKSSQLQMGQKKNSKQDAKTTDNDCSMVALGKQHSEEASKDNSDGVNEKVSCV
5-hydroxytryptamine receptor 6 (Homo sapiens), sequence (P50406 whole entry): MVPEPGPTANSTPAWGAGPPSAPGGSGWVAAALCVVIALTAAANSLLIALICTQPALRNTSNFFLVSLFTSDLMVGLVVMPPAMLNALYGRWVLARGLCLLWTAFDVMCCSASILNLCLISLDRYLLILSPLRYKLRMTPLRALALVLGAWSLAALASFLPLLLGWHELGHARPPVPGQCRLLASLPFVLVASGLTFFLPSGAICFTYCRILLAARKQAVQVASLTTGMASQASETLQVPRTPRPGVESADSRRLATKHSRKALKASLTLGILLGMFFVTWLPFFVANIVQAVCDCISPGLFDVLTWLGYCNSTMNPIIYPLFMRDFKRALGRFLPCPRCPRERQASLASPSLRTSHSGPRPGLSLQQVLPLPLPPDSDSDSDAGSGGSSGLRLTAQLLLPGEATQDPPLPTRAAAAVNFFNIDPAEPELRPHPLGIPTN
5-hydroxytryptamine receptor 1E (Homo sapiens), sequence (P28566 whole entry): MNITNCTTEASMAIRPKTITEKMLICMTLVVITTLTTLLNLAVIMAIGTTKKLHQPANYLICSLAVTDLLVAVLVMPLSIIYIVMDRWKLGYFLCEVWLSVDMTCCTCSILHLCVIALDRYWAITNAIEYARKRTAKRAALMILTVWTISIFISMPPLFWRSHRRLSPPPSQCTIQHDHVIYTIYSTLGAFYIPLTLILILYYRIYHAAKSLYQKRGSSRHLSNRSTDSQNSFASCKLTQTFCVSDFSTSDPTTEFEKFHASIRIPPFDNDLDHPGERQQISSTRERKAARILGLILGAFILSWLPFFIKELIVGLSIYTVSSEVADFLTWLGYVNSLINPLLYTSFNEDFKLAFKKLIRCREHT
Histamine H3 receptor (Homo sapiens), sequence (Q9Y5N1 whole entry): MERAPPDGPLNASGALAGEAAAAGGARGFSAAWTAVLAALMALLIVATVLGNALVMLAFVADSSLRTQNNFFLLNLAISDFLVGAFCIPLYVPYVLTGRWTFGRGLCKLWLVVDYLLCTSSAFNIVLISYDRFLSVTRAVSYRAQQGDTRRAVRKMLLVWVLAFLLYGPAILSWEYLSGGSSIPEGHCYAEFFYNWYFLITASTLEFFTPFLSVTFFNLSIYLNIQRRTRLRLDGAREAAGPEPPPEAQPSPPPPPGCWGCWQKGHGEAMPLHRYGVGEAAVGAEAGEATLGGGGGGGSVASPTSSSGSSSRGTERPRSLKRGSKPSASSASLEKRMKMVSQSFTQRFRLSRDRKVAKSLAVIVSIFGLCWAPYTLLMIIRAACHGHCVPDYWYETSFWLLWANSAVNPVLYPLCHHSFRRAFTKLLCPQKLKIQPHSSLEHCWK
Mu-type opioid receptor (Homo sapiens), sequence (P35372 whole entry): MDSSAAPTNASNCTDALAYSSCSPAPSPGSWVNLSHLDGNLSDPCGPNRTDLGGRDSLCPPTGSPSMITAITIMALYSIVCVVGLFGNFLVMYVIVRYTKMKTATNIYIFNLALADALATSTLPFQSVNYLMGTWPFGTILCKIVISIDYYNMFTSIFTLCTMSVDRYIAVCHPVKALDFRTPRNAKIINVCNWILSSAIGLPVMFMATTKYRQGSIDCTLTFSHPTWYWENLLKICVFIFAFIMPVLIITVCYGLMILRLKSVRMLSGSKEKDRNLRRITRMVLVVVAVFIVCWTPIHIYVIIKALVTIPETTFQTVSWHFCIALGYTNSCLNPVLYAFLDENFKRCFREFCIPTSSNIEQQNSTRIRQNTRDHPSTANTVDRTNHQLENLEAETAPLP
Delta-type opioid receptor (Homo sapiens), sequence (P41143 whole entry): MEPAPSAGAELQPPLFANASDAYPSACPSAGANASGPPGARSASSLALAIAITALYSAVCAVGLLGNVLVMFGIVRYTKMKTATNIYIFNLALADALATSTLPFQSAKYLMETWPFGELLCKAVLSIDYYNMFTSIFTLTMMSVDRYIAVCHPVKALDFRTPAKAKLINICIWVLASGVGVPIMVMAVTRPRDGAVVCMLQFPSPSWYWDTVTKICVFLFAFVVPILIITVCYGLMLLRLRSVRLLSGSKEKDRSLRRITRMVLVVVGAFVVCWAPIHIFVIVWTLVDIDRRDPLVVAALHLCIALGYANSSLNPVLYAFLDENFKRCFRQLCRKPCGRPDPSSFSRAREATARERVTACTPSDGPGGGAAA

For the compound `Cl.NCc1ccc(OCc2cccc(OC(F)(F)F)c2)cc1`, the inhibition in assay [1] amounted to 50%; in [2], 33%; in assay [3] it was 34.3%; in assay [4], 22.1%; in assay [5] it was 2.8%; in [6] it was 45.5%. Moreover, the inhibition in [7] is 0.9%; in [8] it was 21.7%; in [9] it was 88%; in assay [10], 3.6%.

Consider `Cl.NCc1ccc(OCc2cccc(Cl)c2)cc1`, for which the inhibition in assay [1] is 7.5%; in assay [2], -4.3%; in [3], 52.4%; in [4] it was 79.4%; in [5] it was -2.2%; in assay [6], 84.1%. In addition, the inhibition in [7] came to 17%; in assay [8], 19.3%; in [9], 88.2%; in assay [12], 13.7%; in assay [10], 50%. For the same compound, the ED50 in [11] was 78 mg/kg.

As to `Cl.NCc1ccc(OCc2ccc(F)cc2)cc1`, the inhibition in assay [1] is 36%; in assay [2], 11.1%; in assay [3], 18.1%; in assay [4], 19.5%; in assay [5], -5.5%; in assay [6], 48.2%. Moreover, the inhibition in assay [7] was 17%; in assay [8], 35%; in [9], 77.1%; in assay [12] it was -4.2%; in [10], -2.3%. In addition, in [13], the ED50 was more than 100 mg/kg.

For `Cl.NCc1ccc(OCc2cccc(F)c2)cc1`, the inhibition was 50.1% in assay [1]; 41.2% in [2]; 44.8% in [3]; 9.9% in assay [4]; -8.6% in [5]; 76.8% in assay [6]. Besides, the inhibition is 18% in assay [7], -2.8% in assay [8], 88.6% in assay [9] and 15.2% in assay [10]. In assay [13], the ED50 was more than 50 mg/kg.

For `Cl.NCc1ccc(OCc2ccccc2)cc1`, the inhibition is 16% in [1]; 38.2% in assay [2]; 26.9% in assay [3]; 27.4% in assay [4]; -5.8% in [5]; 72.2% in [6]. For the same compound, the inhibition in assay [7] worked out at 22%; in assay [8], 11.2%; in assay [9] it was 76.8%; in [10], 11.8%.

As to `Cl.NCc1ccc(OCc2ccc(Cl)cc2)cc1`, the inhibition in assay [1] was 3.7%; in [2] it was 13.2%; in [3], 50.5%; in assay [4], 24.7%; in assay [14], 2.7%; in assay [5], -2.3%. For the same compound, the inhibition came to 75.7% in assay [6]; 13% in [7]; 35.3% in assay [8]; 92.6% in assay [9]; 23.1% in [12]; 12% in assay [10]. Also, in assay [11], the ED50 was less than 100 mg/kg.

For the compound `Cl.NCc1ccc(OCc2ccc(OC(F)(F)F)cc2)cc1`, the inhibition in assay [1] is 22.3%; in assay [2] it was 4.2%; in assay [3], 8.9%; in assay [4] it was -0.2%; in assay [14], -6.9%; in [5] it was -5.6%. For the same compound, the inhibition in assay [6] stood at 70.5%; in [7] it was 21%; in [8], 21.1%; in assay [9], 94.7%; in [10], 5.6%. Besides, in assay [11], the ED50 worked out at 30 mg/kg.

For `Cl.NCc1ccc(OCc2ccccc2F)cc1`, the inhibition in assay [1] was 32.3%; in assay [2] it was 32.6%; in assay [3], 21.3%; in assay [4], 44%; in assay [14], -6.6%; in assay [6], 61.7%. Besides, the inhibition in assay [7] was 17%; in assay [8], -0.4%; in assay [9] it was 75.7%; in [10], 26.8%.

For `Cl.NCc1ccc(OCc2ccccc2OC(F)(F)F)cc1`, the inhibition in [1] was 10.1%; in [2] it was 39.7%; in [3] it was 22%; in assay [4] it was 94.6%; in assay [14], -5.2%; in assay [5], -4.8%. For the same compound, the inhibition amounted to 50.7% in [6]; 23% in [7]; 11.8% in assay [8]; 73.8% in [9]; 10.4% in assay [12]; 4.7% in [10]. Also, in assay [13], the ED50 is less than 100 mg/kg.

These data come from ChEMBL document CHEMBL3091364, “Benzyloxybenzylammonium chlorides: Simple amine salts that display anticonvulsant activity” (Bioorg Med Chem, 2013).
